Data from ChEMBL document CHEMBL4371092, “3,4- seco-Norclerodane Diterpenoids from the Roots of Polyalthia laui” (J Nat Prod, 2019).

Assays:
[1] = system: MCF7; experiment: Cytotoxicity against human MCF7 cells after 72 hrs by MTT assay; assay type: cell-based; details: MCF7, 72 h
Outline: (§1)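 Human tumour lines MCF7 (breast), HeLa (cervical carcinoma) and A549 (lung adenocarcinoma) were tested by MTT assay for cytotoxicity, with doxorubicin as the positive control.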

[2] = system: A549; experiment: Cytotoxicity against human A549 cells after 72 hrs by MTT assay; assay type: cell-based; details: A549, 72 h; outline: as §1
[3] = Cytotoxicity against human C8166 cells after 72 hrs by MTT assay; assay type: cell-based
Outline: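 C8166 cells were tested for cytotoxicity by MTT assay, with CC50 defined as the 50% cytotoxic concentration.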

[4] = system: Human immunodeficiency virus 1; experiment: Antiviral activity against HIV1 3B infected in human MT4 cells assessed as reduction in virus-induced cytopathic effect by measuring number of syncytia after 3 days by inverted microscopic method; assay type: functional, organism-based; details: Human immunodeficiency virus 1, 3B, MT4, 72 h
Outline: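 Anti-HIV-1 activity was scored as inhibition of viral cytopathic effect, and EC50 was taken as the 50% effective concentration. AZT (3′-azido-3′-deoxythymidine) was run as the positive control.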

[5] = Therapeutic index, ratio of CC50 for human C8166 cells to EC50 for HIV1 3B infected in human MT4 cells; assay type: toxicity, cell-based; details: read-out: Ratio CC50/EC50
Outline: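 TI was computed as CC50/EC50. CC50 came from an MTT cytotoxicity assay on C8166 cells, and EC50 from inhibition of HIV-1 cytopathic effect, with AZT as the positive control.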

[6] = system: HeLa; experiment: Cytotoxicity against human HeLa cells after 72 hrs by MTT assay; assay type: cell-based; outline: as §1

SMILES | IC50 [1] [µM] | IC50 [2] [µM] | CC50 at 72 h [3] [µM] | EC50 [4] [µM] | selectivity ratio [5] | IC50 [6] [µM]
C/C(=C\C(=O)O)CC[C@@]1(C)[C@H](C)CC[C@]2(C)[C@@H]1CC[C@@H](O)[C@]2(C)O | > 10 | > 10 | > 200 | 27.4 | > 7.3 | > 10
CC(=O)[C@]1(C)CC[C@@H](C)[C@](C)(CC/C(C)=C/C(=O)O)[C@H]1CC(=O)O | > 10 | > 10 | > 200 | 12.2 | > 16.4 | > 10
CC1=C(C(=O)O)C[C@@H]2[C@@](C)(CC/C(=C/C(=O)O)CO)[C@H](C)CC[C@@]12C | > 10 | > 10 | > 200 | 23.1 | > 8.5 | > 10
CC1=CC(=O)C[C@@H]2[C@@](C)(CC/C(=C\C(=O)O)C(=O)O)[C@H](C)CC[C@@]12C | > 10 | > 10 | > 200 | 35.2 | > 5.7 | > 10
CO[C@@H]1OC(=O)C=C1CC[C@@]1(C)[C@H](C)CC[C@@]2(C)C(C)=C(C=O)C[C@H]12 | > 10 | > 10 | > 200 | 16.8 | > 11.9 | > 10
C[C@@H]1CC[C@@]2(C)C(C(=O)O)=CCC[C@@H]2[C@@]1(C)CC/C(=C\C(=O)O)C(=O)O | > 10 | > 10 | > 200 | 19.8 | > 16.4 | > 10
Cc1cn([C@H]2C[C@H](N=[N+]=[N-])[C@@H](CO)O2)c(=O)[nH]c1=O [ZIDOVUDINE] |  |  | 5230 | 0.02 | 338000 | 
